Values after ≈ are worked out from the molar mass of the structure shown.
Assays:
[1] = test system: Leishmania donovani; test: Antileishmanial activity against Leishmania donovani axenic amastigote; assay type: functional, organism-based
[2] = test system: Leishmania donovani; test: Antileishmanial activity against Leishmania donovani […] in human THP1 cells by intramacrophage assay; assay type: functional, organism-based; conditions: for EC50: Leishmania donovani, THP-1
[3] = Solubility of compound in fasted simulated intestinal fluid at 1 mg after 4 hrs by HPLC-UV analysis; assay type: physicochemical; conditions: for solubility at 4 h: fasted simulated intestinal fluid; for solubility: 4 h
In short: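 1 mg solid shaken in 1 mL FaSSIF (3 mM sodium taurocholate, 0.75 mM lecithin, phosphate buffer pH 6.5) at 900 rpm for 4 h at room temperature, then filtered. Supernatant quantified by HPLC-UV against single-point DMSO calibration. Range 1–1000 μg/mL.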

[4] = Kinetic aqueous solubility of the compound in phosphate buffer at pH 7.4 by CLND assay; assay type: physicochemical; conditions: for solubility kinetic: phosphate buffer, read-out: Kinetic_solubility; for Kinetic_solubility: buffer
In short: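 From 10 mM DMSO stock diluted 1:20 into pH 7.4 PBS, equilibrated 1 h at RT, filtered. Filtrate quantified by calibrated flow-injection CLND. Dynamic range 1–500 μM.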

[5] = Lipophilicity, log D of the compound at pH 7.4 assessed as chromatographic hydrophobicity index; assay type: physicochemical; conditions: buffer
In short: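 Reversed-phase C18 HPLC with fast acetonitrile gradient. CHI taken from gradient retention time via a calibration line of standards. ChromLogD = 0.0857 × CHI − 2.00.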

[6] = test system: Leishmania donovani; test: Antileishmanial activity against Leishmania donovani LV9 amastigotes infected in BALB/c mouse assessed as suppression of parasite load within liver at 50 mg/kg, po administered bid for 10 days relative to control; assay type: functional
In short: (§1)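 Female BALB/c mice, 5 per group, infected i.v. with about 2×10^7 L. donovani LV9 amastigotes harvested from infected hamster spleen. Oral dosing starts day 7 post-infection, in 0.5% HPMC/0.4% Tween 80/0.5% benzyl alcohol, or 10% DMSO/60% PEG400/30% water for the 5-day 50 mg/kg regimen. Dosing solutions made fresh daily. Killed day 14 (5-day) or 19 (10-day). Liver smears give LDU (amastigotes/500 nucleated cells × organ weight). Mean LDU compared with vehicle control gives % suppression.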

[7] = test system: Leishmania donovani; test: Antileishmanial activity against Leishmania donovani LV9 amastigotes infected in BALB/c mouse assessed as suppression of parasite load within liver at 10 mg/kg, po administered bid for 10 days relative to control; assay type: functional; in short: as §1
[8] = Intrinsic clearance in human liver microsomes at 0.5 uM after 3 to 30 mins in presence of NADPH by UPLC-MS/MS analysis; assay type: ADME, Microsome
In short: (§2)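 0.5 μM compound with female CD1 mouse or human liver microsomes, started with excess NADPH in 50 mM potassium phosphate pH 7.4. Aliquots at 0, 3, 6, 9, 15 and 30 min quenched in acetonitrile with internal standard. UPLC-MS/MS; rate constant from exponential decay of compound/IS ratio. Verapamil as positive control.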

[9] = Mean AUClast in Sprague-Dawley rat at 300 mg/kg, po measured up to 24 hrs by UPLC-MS/MS analysis; assay type: ADME, organism-based; set-up: dose 300 mg/kg, time < 24 hr, route oral; conditions: in vivo
In short: (§3)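 Male Sprague–Dawley rats (n=3) given oral gavage as 1% methylcellulose suspension at 10, 100 or 300 mg/kg. Tail-vein blood at 0.25–24 h into K-EDTA, diluted in 0.1N Hepes and stored at −20 °C. Protein precipitation, then LC-MS/MS (range 2.90–2860 ng/mL). AUC0–t by linear up-log down trapezoidal rule.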

[10] = test system: Leishmania donovani; test: Antileishmanial activity against Leishmania donovani LV9 amastigotes infected in BALB/c mouse assessed as suppression of parasite load within liver at 100 mg/kg, po administered bid for 5 days relative to control; assay type: functional; in short: as §1
[11] = Fraction unbound in human plasma at 10 ug/ml after 15 mins by UPLC-MS/MS analysis; assay type: ADME, cell-free
[12] = Intrinsic clearance in CD1 mouse liver microsomes at 0.5 uM after 3 to 30 mins in presence of NADPH by UPLC-MS/MS analysis; assay type: ADME, Microsome; in short: as §2
[13] = test system: Leishmania donovani; test: Antileishmanial activity against Leishmania donovani LV9 amastigotes infected in BALB/c mouse assessed as suppression of parasite load within liver at 25 mg/kg, po administered bid for 10 days relative to control; assay type: functional; in short: as §1
[14] = test system: HepG2; test: Cytotoxicity against human HepG2 cells; assay type: cell-based
[15] = test system: THP-1; test: Cytotoxicity against human THP1 cells; assay type: cell-based
[16] = Mean AUClast in Sprague-Dawley rat at 100 mg/kg, po measured up to 24 hrs by UPLC-MS/MS analysis; assay type: ADME, organism-based; set-up: dose 100 mg/kg, time < 24 hr, route oral; conditions: in vivo; in short: as §3
[17] = Mean AUClast in Sprague-Dawley rat at 10 mg/kg, po measured up to 24 hrs by UPLC-MS/MS analysis; assay type: ADME, organism-based; set-up: dose 10 mg/kg, time < 24 hr, route oral; conditions: in vivo; in short: as §3
[18] = Fraction unbound in CD1 mouse plasma at 10 ug/ml after 15 mins by UPLC-MS/MS analysis; assay type: ADME, cell-free
[19] = Dissociation constant, pKa of the compound by UV-spectroscopy; assay type: physicochemical
In short: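 Sirius T3 acid–base titration with UV read-out: 5 μL of 10 mM sample, absorbance over 54 pH values in about 5 min. Methanol cosolvent with Yasuda–Shedlovsky extrapolation used when precipitation occurred.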

[20] = Cmax in BALB/c mouse at 10 mg/kg, po measured up to 24 hrs by UPLC-MS/MS analysis; assay type: ADME, organism-based; set-up: dose 10 mg/kg, route oral; conditions: in vivo
In short: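 Single oral dose to female Balb/c mice (n=3) in 10% DMSO/60% PEG400/30% water. Blood sampled at 0.08–24 h and mixed with two volumes of water. Compound quantified by UPLC-MS/MS. Parameters taken from the mean blood concentration–time curve.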

[21] = Permeability of the compound by artificial membrane permeability assay; assay type: ADME; conditions: PAMPA; read-out: permeability
[22] = test system: Leishmania donovani; test: Antileishmanial activity against Leishmania donovani LV9 amastigotes infected in BALB/c mouse assessed as suppression of parasite load within liver at 50 mg/kg, po administered bid for 5 days relative to control; assay type: functional; in short: as §1
[23] = Oral bioavailability in BALB/c mouse at 10 mg/kg measured up to 24 hrs by UPLC-MS/MS analysis; assay type: ADME, organism-based; conditions: in vivo
[24] = AUClast in BALB/c mouse at 10 mg/kg, po measured up to 24 hrs by UPLC-MS/MS analysis; assay type: ADME, organism-based; set-up: time < 24 hr, dose 10 mg/kg, route oral; conditions: in vivo
In short: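 Female Balb/c mice (n=3) dosed orally in 10% (v/v) DMSO, 60% PEG 400, 30% deionized water. AUC0–last (to last measurement) derived from the mean blood concentration–time curve.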

[25] = Blood clearance in BALB/c mouse at 10 mg/kg, […] measured up to 24 hrs by UPLC-MS/MS analysis; assay type: ADME, organism-based; conditions: whole blood
[26] = Volume of distribution at steady state in BALB/c mouse at 10 mg/kg, po measured up to 24 hrs by UPLC-MS/MS analysis; assay type: ADME, organism-based; conditions: in vivo
In short: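 Female Balb/c mice (n = 3) were dosed in 10% (v/v) DMSO, 60% PEG 400 and 30% deionized water. Compound in blood was quantified by UPLC-MS/MS, and parameters were derived from the mean blood concentration–time curve.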

## CC(C)CC(=O)c1sc(NC2CCCCC2)nc1N
[1]
  EC50: 50.1 µM

## COc1nc(N[C@H]2CC[C@H](NS(=O)(=O)CCC(F)(F)F)CC2)nc2[nH]nc(N3CCOCC3)c12
[2]
  EC50: 1.26 µM
[3]
  solubility at 4 h: 53 µg/mL (≈ 104 µM)
[4]
  solubility kinetic: 311 µM (≈ 158 µg/mL)

## C[C@@H]1CN(c2n[nH]c3nc(N[C@H]4CC[C@H](NS(=O)(=O)CCC(F)(F)F)CC4)ncc23)CCO1
[2]
  EC50: 5.01 µM
[3]
  solubility at 4 h: 23 µg/mL (≈ 46.8 µM)
[4]
  solubility kinetic: 52 µM (≈ 25.6 µg/mL)

## COc1nc(N[C@H]2CC[C@H](NS(=O)(=O)CC3CCCO3)CC2)nc2[nH]nc(N3CCOCC3)c12 (stereo in doubt; 35)
[2]
  EC50: 6.31 µM
[3]
  solubility: 208 µg/mL (≈ 420 µM)
[4]
  Kinetic_solubility: 421 µM

## O=S(=O)(CCC(F)(F)F)N[C@H]1CC[C@H](Nc2ncc3c(N4CCCC4)n[nH]c3n2)CC1
[2]
  EC50: 2 µM
[4]
  solubility kinetic: 12 µM (≈ 5.54 µg/mL)
[5]
  chromatographic logD: 4

## O=S(=O)(CCC(F)(F)F)N[C@H]1CC[C@H](Nc2ncc3c(-c4cncnc4)n[nH]c3n2)CC1
[2]
  EC50: 6.31 µM
[4]
  solubility kinetic: 11 µM (≈ 5.18 µg/mL)
[5]
  chromatographic logD: 3

## CC(C)CS(=O)(=O)N[C@H]1CC[C@H](Nc2ncc3c(N4CCOCC4)n[nH]c3n2)CC1
[6]
  Activity: 97%
[7]
  Activity: 36%
[8]
  CLH: 1.8 mL/min/g
[9]
  AUC(0-t) at 24 h: 2380 ng·h/mL
[10]
  Activity: 94%
[11]
  fraction unbound at 0.25 h, 10 ug/ml: 0.33
[2]
  EC50: 0.501 µM
[12]
  CLH: 0.9 mL/min/g
[13]
  Activity: 74%
[3]
  solubility at 4 h: 9 µg/mL (≈ 20.6 µM)
[14]
  EC50: > 100 µM
[15]
  EC50: > 50.1 µM
[16]
  AUC(0-t) at 24 h: 2960 ng·h/mL
[17]
  AUC(0-t) at 24 h: 162 ng·h/mL
[4]
  solubility kinetic: 328 µM (≈ 144 µg/mL)
[18]
  fraction unbound at 0.25 h, 10 ug/ml: 0.37

## CC(C)Cc1n[nH]c2nc(N[C@H]3CC[C@H](NC(=O)Cc4ccccc4)CC3)ncc12
[8]
  CLH: 1.9 mL/min/g
[2]
  EC50: > 50.1 µM
[12]
  CLH: 9.5 mL/min/g
[14]
  EC50: 50.1 µM
[15]
  EC50: > 50.1 µM

## O=S(=O)(CCC(F)(F)F)N[C@H]1CC[C@H](Nc2ncc3c(N4CCOCC4)n[nH]c3n2)CC1
[19]
  pKa: 3.7
[2]
  EC50: 3.16 µM
[3]
  solubility at 4 h: 7 µg/mL (≈ 14.7 µM)
[4]
  solubility kinetic: 259 µM (≈ 124 µg/mL)
[5]
  chromatographic logD: 3

## O=S(=O)(CCC(F)(F)F)N[C@H]1CC[C@H](Nc2ncc3c(N4CCCCC4)n[nH]c3n2)CC1
[2]
  EC50: 1.58 µM
[4]
  solubility kinetic: 46 µM (≈ 21.9 µg/mL)
[5]
  chromatographic logD: 4.4

## CC1COCCN1c1n[nH]c2nc(N[C@H]3CC[C@H](NS(=O)(=O)CCC(F)(F)F)CC3)ncc12 (stereo in doubt; 37)
[2]
  EC50: 2 µM
[3]
  solubility: 118 µg/mL (≈ 240 µM)
[4]
  Kinetic_solubility: >= 292 uM

## O=S(=O)(CCC(F)(F)F)N[C@H]1CC[C@H](Nc2ncc3c(N4CCNCC4)n[nH]c3n2)CC1
[2]
  EC50: 31.6 µM
[4]
  solubility kinetic: 346 µM (≈ 165 µg/mL)
[5]
  chromatographic logD: 1.6

## CC1COCCN1c1n[nH]c2nc(N[C@H]3CC[C@H](NS(=O)(=O)CCC(F)(F)F)CC3)ncc12 (stereo in doubt; 36)
[2]
  pEC50: 5.6
[3]
  solubility at 4 h: 88 µg/mL (≈ 179 µM)
[4]
  solubility kinetic: ≥ 310 µM

## O=S(=O)(CCC(F)(F)F)N[C@H]1CC[C@H](Nc2ncc3c(-c4ccccn4)n[nH]c3n2)CC1
[8]
  CLH: < 0.5 mL/min/g
[20]
  Cmax: 1910 ng/mL
[21]
  Papp: 44 ×10⁻⁶ cm/s
[11]
  fraction unbound at 0.25 h, 10 ug/ml: 0.08
[19]
  pKa: 3.2
[2]
  EC50: 0.501 µM
[22]
  Activity: 85%
[23]
  bioavailability: 44%
[24]
  AUC(0-t) at 24 h: 17400 ng·h/mL
[25]
  CL/F: 4 mL/min/kg
[12]
  CLH: 0.6 mL/min/g
[3]
  solubility at 4 h: < 1 µg/mL
[14]
  EC50: > 100 µM
[15]
  EC50: 50.1 µM
[26]
  Vdss: 0.9 L/kg
[4]
  solubility kinetic: 8 µM (≈ 3.76 µg/mL)
[18]
  fraction unbound at 0.25 h, 10 ug/ml: 0.13

## O=S(=O)(CCC(F)(F)F)N[C@H]1CC[C@H](Nc2ncc3c(C4CCOCC4)n[nH]c3n2)CC1
[2]
  EC50: 3.16 µM
[4]
  solubility kinetic: 35 µM (≈ 16.7 µg/mL)
[5]
  chromatographic logD: 3.2

## COc1nc(N[C@H]2CC[C@H](NS(=O)(=O)CC3CCCO3)CC2)nc2[nH]nc(N3CCOCC3)c12 (stereo in doubt; 34)
[2]
  pEC50: 5.4
[3]
  solubility at 4 h: 283 µg/mL (≈ 571 µM)
[4]
  solubility kinetic: 412 µM (≈ 204 µg/mL)

— ChEMBL document CHEMBL4368903, “Identification of GSK3186899/DDD853651 as a Preclinical Development Candidate for the Treatment of Visceral Leishmaniasis” (J Med Chem, 2019)
